Results as given in ChEMBL document CHEMBL4382258, “Design and Optimization of Sulfone Pyrrolidine Sulfonamide Antagonists of Transient Receptor Potential Vanilloid-4 with in Vivo Activity in a Pulmonary Edema Model” (J Med Chem, 2018).
In brackets after ≈: the same amount, converted by molar mass.

Key:
[1] = target: T1, Transient receptor potential cation channel subfamily V member 4 (Homo sapiens, UniProt Q9HBA0); experiment: Antagonist activity at human TRPV4 expressed in HEK cells assessed as inhibition of GSK634775-induced Ca2+ influx by FLIPR assay; assay type: cell-based
[2] = MRT in Sprague-Dawley rat at 1 mg/kg, iv or 2 mg/kg, po by LC/MS/MS analysis; assay type: ADME, organism-based; details: in vivo
[3] = Oral bioavailability in Sprague-Dawley rat at 2 mg/kg by LC/MS/MS analysis; assay type: ADME, organism-based; details: in vivo
[4] = Clearance adjusted for unbound fraction in Sprague-Dawley rat at 1 mg/kg, iv administered as 30 mins infusion by LC/MS/MS analysis; assay type: ADME, organism-based; details: in vivo, 0.5 h
[5] = Clearance in Sprague-Dawley rat at 1 mg/kg, iv administered as 30 mins infusion by LC/MS/MS analysis; assay type: ADME, organism-based; details: in vivo
[6] = Volume of distribution at steady state in Sprague-Dawley rat at 1 mg/kg, iv or 2 mg/kg, po by LC/MS/MS analysis; assay type: ADME, organism-based; details: in vivo, read-out: Vdss
[7] = Metabolic stability in rat liver microsomes assessed as parent compound remaining after 30 mins; assay type: ADME, Microsome; details: read-out: Stability
Method in brief: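 Rat liver microsomes incubated 30 min with glutathione for trapping; parent remaining measured.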

[8] = target: T1, Transient receptor potential cation channel subfamily V member 4; experiment: Antagonist activity at human TRPV4 expressed in BHK/AC9 cells assessed as inhibition of GSK634775-induced […] pre-incubated for 10 mins followed by agonist addition by Fluo-4-AM dye-based FLIPR assay; assay type: cell-based
[9] = target: T1, Transient receptor potential cation channel subfamily V member 4; experiment: Antagonist activity at human TRPV4 expressed in HEK cells assessed as inhibition of GSK634775-induced […] pre-incubated for 10 mins followed by agonist addition by Fluo-4-AM dye-based FLIPR assay; assay type: cell-based
Method in brief: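 TRPV4 from human recombinant channels in HEK cells; block of calcium mobilization evoked by agonist GSK634775, read on a fluorescent imaging plate reader; reported potency is an average of repeat determinations.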

HepG2 [10] = experiment: Induction of phospholipidosis in human HepG2 cells after 72 hrs by fluorescence assay relative to control; assay type: cell-based; details: hepg2, 72 h
HepG2 [11] = experiment: Induction of phospholipidosis in human HepG2 cells after 72 hrs by fluorescence assay; assay type: cell-based; details: hepg2, 72 h
[12] = pH 10.5 – pH 7.4
Rattus norvegicus [13] = experiment: Reversal of heart failure-induced pulmonary edema in Sprague-Dawley rat assessed as inhibition of GSK1016790A-induced increase in lung wet weight to body weight ratio at 0.09 to 0.78 mg/kg, iv bolus loading dose followed by 0.07 to 0.6 ug/kg/min, iv continuous infusion dose for 60 mins prior to agonist administration; assay type: functional, organism-based
Method in brief: (§1)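 Rats given vehicle or antagonist by i.v. infusion, then agonist GSK1016790A i.v. at 10 µg/kg/min for 10 min (100 µg/kg total). Edema scored as wet lung weight/body weight ratio against naïve animals; inhibition computed from the agonist response; mean ± SEM.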

Cytochrome P450 3A4 [14] = target: T2, Cytochrome P450 3A4 (Homo sapiens, UniProt P08684); details: 100 µM
[15] = Lipophilicity, chromatographic hydrophobicity index of the compound in immobilized artificial membrane
[16] = Fraction unbound in Sprague-Dawley rat heart failure-induced pulmonary edema model at 0.09 to 0.78 mg/kg, iv bolus loading dose followed by 0.07 to 0.6 ug/kg/min, iv continuous infusion dose for 60 mins; assay type: ADME, organism-based; details: in vivo
[17] = target: Transient receptor potential cation channel subfamily V member 4 (Rattus norvegicus, UniProt Q9ERZ8); experiment: Antagonist activity at rat TRPV4 expressed in BHK/AC9 cells assessed as inhibition of GSK634775-induced […] pre-incubated for 10 mins followed by agonist addition by Fluo-4-AM dye-based FLIPR assay; assay type: cell-based
Rattus norvegicus [18] = experiment: Reversal of heart failure-induced pulmonary edema in Sprague-Dawley rat assessed as inhibition of GSK1016790A-induced increase in lung wet weight to body weight ratio at 0.26 mg/kg, iv bolus loading dose followed by 0.2 ug/kg/min, iv continuous infusion dose for 60 mins prior to agonist administration relative to control; assay type: functional; method in brief: as §1
[19] = target: Voltage-gated inwardly rectifying potassium channel KCNH2 (Homo sapiens, UniProt Q12809); experiment: Inhibition of human ERG expressed in CHO cells by Qpatch assay
[20] = Plasma concentration in Sprague-Dawley rat heart failure-induced pulmonary edema model at 0.26 mg/kg, iv bolus loading dose followed by 0.2 ug/kg/min, iv continuous infusion dose for 60 mins; assay type: ADME, organism-based
[21] = Plasma concentration in Sprague-Dawley rat heart failure-induced pulmonary edema model at 0.78 mg/kg, iv bolus loading dose followed by 0.6 ug/kg/min, iv continuous infusion dose for 60 mins; assay type: ADME, organism-based
[22] = Plasma concentration in Sprague-Dawley rat heart failure-induced pulmonary edema model at 0.09 mg/kg, iv bolus loading dose followed by 0.07 ug/kg/min, iv continuous infusion dose for 60 mins; assay type: ADME, organism-based
[23] = Kinetic aqueous solubility of the compound by chemiluminescence nitrogen detection analysis; details: buffer
Cytochrome P450 3A4 [24] = target: T2, Cytochrome P450 3A4; experiment: Reversible inhibition of CYP3A4 (unknown origin) in presence of NADPH by vivid red substrate-based assay
[25] = Permeability of the compound by PAMPA; assay type: ADME; details: read-out: permeability
[26] = target: T1, Transient receptor potential cation channel subfamily V member 4; experiment: Antagonist activity at TRPV4 (unknown origin)

T2 sequence (P08684 whole entry): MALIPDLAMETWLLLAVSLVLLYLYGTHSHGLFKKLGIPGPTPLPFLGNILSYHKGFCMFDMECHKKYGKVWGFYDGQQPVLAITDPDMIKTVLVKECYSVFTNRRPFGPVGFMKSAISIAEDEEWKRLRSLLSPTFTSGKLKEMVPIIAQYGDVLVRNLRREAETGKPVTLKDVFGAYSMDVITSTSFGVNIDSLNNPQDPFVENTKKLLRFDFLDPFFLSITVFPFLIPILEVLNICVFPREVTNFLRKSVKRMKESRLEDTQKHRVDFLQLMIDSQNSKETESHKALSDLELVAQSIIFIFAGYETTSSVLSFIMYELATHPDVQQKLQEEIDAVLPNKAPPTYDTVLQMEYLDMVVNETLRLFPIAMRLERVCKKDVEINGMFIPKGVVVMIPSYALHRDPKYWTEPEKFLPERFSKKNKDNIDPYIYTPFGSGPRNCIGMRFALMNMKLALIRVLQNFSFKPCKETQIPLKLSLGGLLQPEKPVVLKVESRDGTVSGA
T1 sequence (Q9HBA0 whole entry): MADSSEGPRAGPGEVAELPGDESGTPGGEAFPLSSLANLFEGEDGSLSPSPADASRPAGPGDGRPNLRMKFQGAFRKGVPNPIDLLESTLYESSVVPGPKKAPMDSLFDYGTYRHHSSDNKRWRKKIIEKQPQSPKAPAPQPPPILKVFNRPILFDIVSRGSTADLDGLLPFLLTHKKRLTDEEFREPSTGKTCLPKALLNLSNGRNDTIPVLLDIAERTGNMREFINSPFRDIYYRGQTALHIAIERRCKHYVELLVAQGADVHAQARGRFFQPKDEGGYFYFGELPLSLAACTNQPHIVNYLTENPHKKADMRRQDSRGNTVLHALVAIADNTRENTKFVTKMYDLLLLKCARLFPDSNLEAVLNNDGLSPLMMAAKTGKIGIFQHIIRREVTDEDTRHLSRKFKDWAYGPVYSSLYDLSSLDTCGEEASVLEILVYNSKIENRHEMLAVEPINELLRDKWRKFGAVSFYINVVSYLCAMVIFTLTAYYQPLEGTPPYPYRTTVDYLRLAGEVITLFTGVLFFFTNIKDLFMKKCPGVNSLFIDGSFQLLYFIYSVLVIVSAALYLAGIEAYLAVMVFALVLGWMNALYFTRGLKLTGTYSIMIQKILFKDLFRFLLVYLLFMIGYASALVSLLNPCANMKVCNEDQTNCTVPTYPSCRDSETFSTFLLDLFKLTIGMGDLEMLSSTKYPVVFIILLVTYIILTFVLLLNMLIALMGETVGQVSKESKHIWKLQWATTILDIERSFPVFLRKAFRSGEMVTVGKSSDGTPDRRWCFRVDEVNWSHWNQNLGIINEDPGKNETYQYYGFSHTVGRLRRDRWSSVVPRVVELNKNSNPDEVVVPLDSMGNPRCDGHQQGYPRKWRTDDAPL
Chain of Voltage-gated inwardly rectifying potassium channel KCNH2 (Q12809 whole entry, the tested form may be a part): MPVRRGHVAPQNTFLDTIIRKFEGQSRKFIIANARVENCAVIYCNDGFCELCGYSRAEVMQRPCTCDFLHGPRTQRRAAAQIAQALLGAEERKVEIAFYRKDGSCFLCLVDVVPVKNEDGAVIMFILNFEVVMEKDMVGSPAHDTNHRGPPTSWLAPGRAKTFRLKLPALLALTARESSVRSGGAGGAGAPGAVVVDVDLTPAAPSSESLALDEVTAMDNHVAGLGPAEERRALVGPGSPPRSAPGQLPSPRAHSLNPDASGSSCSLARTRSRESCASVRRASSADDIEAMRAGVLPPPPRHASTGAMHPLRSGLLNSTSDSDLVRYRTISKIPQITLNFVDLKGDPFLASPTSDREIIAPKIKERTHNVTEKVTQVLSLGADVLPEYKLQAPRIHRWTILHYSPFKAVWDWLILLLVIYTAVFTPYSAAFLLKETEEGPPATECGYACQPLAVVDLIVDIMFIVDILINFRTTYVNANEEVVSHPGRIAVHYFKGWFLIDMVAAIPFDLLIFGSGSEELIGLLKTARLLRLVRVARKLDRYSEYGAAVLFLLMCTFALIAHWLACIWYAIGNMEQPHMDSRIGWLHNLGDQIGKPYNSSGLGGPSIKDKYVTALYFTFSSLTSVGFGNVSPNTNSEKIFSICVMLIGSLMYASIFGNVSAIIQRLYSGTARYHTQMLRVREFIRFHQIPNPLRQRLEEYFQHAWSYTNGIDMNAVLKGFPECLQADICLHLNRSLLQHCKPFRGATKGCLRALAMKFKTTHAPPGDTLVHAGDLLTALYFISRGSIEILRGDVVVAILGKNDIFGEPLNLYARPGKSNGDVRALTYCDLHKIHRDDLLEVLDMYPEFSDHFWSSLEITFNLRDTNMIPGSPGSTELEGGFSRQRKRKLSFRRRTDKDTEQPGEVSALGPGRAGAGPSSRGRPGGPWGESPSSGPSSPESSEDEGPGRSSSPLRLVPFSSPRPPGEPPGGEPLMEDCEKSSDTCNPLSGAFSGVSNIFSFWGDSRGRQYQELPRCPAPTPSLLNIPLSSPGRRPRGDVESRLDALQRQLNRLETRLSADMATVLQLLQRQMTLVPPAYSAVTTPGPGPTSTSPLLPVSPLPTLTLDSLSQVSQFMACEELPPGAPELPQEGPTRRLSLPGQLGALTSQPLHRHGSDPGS
Chain of Transient receptor potential cation channel subfamily V member 4 (Rattus norvegicus, UniProt Q9ERZ8) (Q9ERZ8 whole entry, the tested form may be a part): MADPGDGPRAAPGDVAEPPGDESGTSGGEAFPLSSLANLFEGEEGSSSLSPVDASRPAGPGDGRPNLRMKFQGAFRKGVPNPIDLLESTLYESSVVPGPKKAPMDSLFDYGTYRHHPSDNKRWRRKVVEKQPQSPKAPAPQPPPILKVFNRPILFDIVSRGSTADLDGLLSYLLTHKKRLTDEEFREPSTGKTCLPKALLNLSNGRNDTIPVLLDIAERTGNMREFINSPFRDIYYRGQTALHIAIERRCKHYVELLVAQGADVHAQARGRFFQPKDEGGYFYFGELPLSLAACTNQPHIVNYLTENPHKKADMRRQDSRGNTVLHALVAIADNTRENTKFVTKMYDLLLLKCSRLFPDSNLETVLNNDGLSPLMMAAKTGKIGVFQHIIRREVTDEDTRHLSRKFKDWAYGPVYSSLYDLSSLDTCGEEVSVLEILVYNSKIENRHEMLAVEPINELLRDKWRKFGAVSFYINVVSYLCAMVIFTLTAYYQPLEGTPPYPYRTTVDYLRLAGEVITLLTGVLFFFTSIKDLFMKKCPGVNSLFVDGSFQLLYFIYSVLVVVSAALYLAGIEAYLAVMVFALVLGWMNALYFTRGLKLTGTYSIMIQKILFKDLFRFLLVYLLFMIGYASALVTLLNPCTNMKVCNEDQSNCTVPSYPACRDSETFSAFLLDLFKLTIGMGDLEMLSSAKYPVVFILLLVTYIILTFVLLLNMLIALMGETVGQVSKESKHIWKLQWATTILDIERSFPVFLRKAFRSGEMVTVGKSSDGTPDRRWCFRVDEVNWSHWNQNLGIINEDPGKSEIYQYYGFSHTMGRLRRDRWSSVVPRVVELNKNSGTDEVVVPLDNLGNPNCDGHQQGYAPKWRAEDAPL

| SMILES | MRT [2] [h] | bioavailability [3] [%] | CL free [4] [mL/min/kg] | clearance [5] [mL/min/kg] | Vd [6] [L/kg] | IC50 [8] [nM] | IC50 [9] [nM] | other results |
| --- | --- | --- | --- | --- | --- | --- | --- | --- |
| O=C(NC1(c2ccccc2)CC1)c1c(CN2CCC(N3CCCCC3)CC2)c(-c2cccc(C(F)(F)F)c2)nc2cc(Br)ccc12 | – | – | – | – | – | – | – | IC50 [1]: 50 nM |
| N#Cc1ccc(S(=O)(=O)N2C[C@H](S(=O)(=O)c3ccc(Cl)cn3)[C@](O)(CO)C2)c(Cl)c1 | 1.4 | 62 | 11 | 23 | 2 | – | – | – |
| N#Cc1ccc(S(=O)(=O)[C@H]2CN(S(=O)(=O)c3ccc(Cl)cc3Cl)C[C@@]2(O)CO)cc1F | 0.8 | 51 | 14 | 25 | 1.2 | 2 | – | remaining at 0.5 h [7]: 46% |
| N#Cc1ccc(S(=O)(=O)N2C[C@H](S(=O)(=O)c3ccc(Cl)cc3)[C@](O)(CO)C2)c(C(F)(F)F)n1 | 0.2 | 8 | 66 | 310 | 3.6 | 20 | – | – |
| N#Cc1ccc(S(=O)(=O)[C@@H]2CN(S(=O)(=O)c3ccc(Cl)cc3Cl)C[C@]2(O)CO)cc1 | – | – | – | – | – | – | 159 | – |
| N#Cc1ccc(S(=O)(=O)N2C[C@H](S(=O)(=O)c3ccc(Cl)cc3)[C@](O)(CO)C2)cn1 | 3 | 62 | 1.2 | 22 | 4.1 | 631 | – | – |
| N#Cc1ccc(S(=O)(=O)N2C[C@H](S(=O)(=O)c3ccc(Cl)cc3)[C@](O)(CN)C2)c(Cl)c1 | 5.7 | 22 | 2.7 | 12 | 4 | – | – | Activity (HepG2 [10]): 425%; pMED (HepG2 [11]): 4.7 |
| N#Cc1ccc(S(=O)(=O)N2C[C@H](S(=O)(=O)c3ccc(Cl)cn3)[C@@](O)(CN)C2)c(Cl)c1 | 2.2 | 56 | 1.7 | 1.7 | 0.2 | 0.5 | – | ΔCHI [12]: 3.7; fIC50 (Rattus norvegicus [13]): 8.5 nM; IC50 (Rattus norvegicus [13]; Rattus norvegicus, Sprague-Dawley): 611 nM; TDI (Cytochrome P450 3A4 [14]): Not Active; CHI [15]: 36; fraction unbound at 1 h [16]: 0.014; pMED (HepG2 [11]): < 4; IC50 [17]: 1 nM; inhibition (INH) (Rattus norvegicus [18]): 88%; IC50 [19]: 8000 nM; concentration at 1 h [20]: 2100 nM; concentration at 1 h [21]: 4500 nM; concentration at 1 h [22]: 400 nM; solubility kinetic [23]: 500 µM (≈ 246 µg/mL); IC50 (Cytochrome P450 3A4 [24]): 4000 nM |
| N#Cc1ccc(O[C@H]2CN(S(=O)(=O)c3ccc(Cl)cc3Cl)C[C@@H]2O)cc1 | – | – | – | – | – | – | 32 | – |
| N#Cc1ccc(S(=O)(=O)N2C[C@H](S(=N)(=O)c3ccc(Cl)cc3)[C@](O)(CO)C2)c(Cl)c1 (some centres undefined) | 1 | 38 | 4.8 | 52 | 3.2 | 20 | – | – |
| N#Cc1ccc(S(=O)(=O)[C@H]2CN(S(=O)(=O)c3ccc(Cl)cc3Cl)C[C@@H]2O)cc1 | 2 | 100 | 30 | 9 | 1.1 | – | 25 | Papp [25]: 78 ×10⁻⁶ cm/s |
| N#Cc1ccc(S(=O)(=O)[C@@H]2CN(S(=O)(=O)c3ccc(Cl)cc3Cl)C[C@@]2(O)CO)cc1 | – | – | – | – | – | – | 1590 | – |
| N#Cc1ccc(S(=N)(=O)N2C[C@H](S(=O)(=O)c3ccc(Cl)cc3)[C@](O)(CO)C2)c(Cl)c1 (some centres undefined) | 0.9 | 80 | 8.9 | 48 | 2.7 | 40 | – | – |
| CC(C)(C)c1cc(N2C[C@@]3(CCC[C@](C)(Cn4cnc5ccc(C#N)cc54)C3)OC2=O)no1 | – | – | – | – | – | – | – | IC50 [26]: 7.5 nM |
| N#Cc1ccc(O[C@H]2CN(S(=O)(=O)c3ccc(Cl)cc3Cl)C[C@@]2(O)CO)cc1 | 0.6 | 46 | 15 | 74 | 2.4 | – | – | Papp [25]: 37 ×10⁻⁶ cm/s |
| N#Cc1ccc(S(=O)(=O)[C@H]2CN(S(=O)(=O)c3ccc(Cl)cc3Cl)C[C@@]2(O)CO)cc1 | 1.7 | 100 | 9 | 25 | 2.3 | – | 7.9 | remaining at 0.5 h [7]: 89%; Papp [25]: 45 ×10⁻⁶ cm/s |
| N#Cc1ccc(S(=O)(=O)[C@H]2CN(S(=O)(=O)c3ccc(Cl)cc3Cl)C[C@]2(O)CO)cc1 | – | – | – | – | – | – | 50 | – |
| N#Cc1ccc(S(=O)(=O)[C@H]2CN(S(=O)(=O)c3ccc(C#N)cc3Cl)C[C@@]2(O)CO)cc1 | 1 | 15 | 4 | 35 | 2.2 | 3.2 | – | Papp [25]: 35 ×10⁻⁶ cm/s; solubility kinetic [23]: 400 µM (≈ 193 µg/mL) |
| N#Cc1ccc(S(=O)(=O)N2C[C@H](S(=O)(=O)c3ccc(Cl)cn3)[C@](O)(CN)C2)c(Cl)c1 | 1.9 | 64 | 3.8 | 12 | 1.3 | 0.5 | – | ΔCHI [12]: -2.2; TDI (Cytochrome P450 3A4 [14]): Not Active; CHI [15]: 42; pMED (HepG2 [11]): < 4; IC50 [19]: 8000 nM; solubility kinetic [23]: 500 µM (≈ 246 µg/mL); IC50 (Cytochrome P450 3A4 [24]): 300 nM |
| N#Cc1ccc(S(=O)(=O)[C@H]2CN(S(=O)(=O)c3ccc(Cl)cc3C#N)C[C@@]2(O)CO)cc1 | 0.5 | 25 | 7 | 82 | 2.6 | 2 | – | solubility kinetic [23]: 380 µM (≈ 183 µg/mL) |
